System: Rattus norvegicus
Experiment: Reduction in uterine wet weight in ethynyl estradiol-stimulated CD-IGS rat at 200 mg/kg, po dosed daily for 3 days by gavage followed 15 mins later by 0.1 mg/kg, po ethynyl estradiol and measured 24 hrs after last dose by immature rat uterine wet weight assay
Assay type: functional
Summary of the method: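 Female immature CD-IGS rats, 21 days old on arrival. Compound or vehicle was given orally by gavage once daily for 3 days, and oral ethynyl estradiol at 0.1 mg/kg followed each dose by 15 min. On day 4, 24 h after dosing, plasma was taken for PK, then the uterus was removed and weighed. % reduction = 100 × (VehicleEE − Cpd)/(VehicleEE − Vehicle).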

Compound: C[C@]12CC[C@@H]3c4ccc(O)cc4C[C@@H](CCCCCCCCC[S+]([O-])CCCC(F)(F)C(F)(F)F)[C@H]3[C@@H]1CC[C@@H]2O (stereo partly specified) [FULVESTRANT]
- inhibition (INH): 110%
